From ChEMBL document CHEMBL4052597, “Symmetrically Substituted Xanthone Amphiphiles Combat Gram-Positive Bacterial Resistance with Enhanced Membrane Selectivity” (J Med Chem, 2017)
≈ marks a conversion by molar mass, not a printed value. Calls of active or inactive are those of the source. No cut-off for these calls is given here.

Tests used:
Staphylococcus aureus [1] = test: Disruption of cytoplasmic membrane in Staphylococcus aureus isolate DM4001R at 100 ug/ml after 3000 secs by SYTOX green dye based fluorescence assay; type: functional
Outline: (§1)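 Clinical S. aureus isolate DM4001R incubated with SYTOX Green plus compound; membrane permeabilization read as increased fluorescence intensity. Measurements replicated.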

Lipid bilayer [2] = test: Induction of membrane damage in DOPC/cholesterol large unilamellar vesicles assessed as calcein leakage at compound to lipid ratio of 1:16 after 1 hr by fluorescence assay relative to control
Outline: (§2)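 100 nm calcein-loaded LUVs made by film hydration; lipid content set by total phosphorus assay. DOPC/cholesterol (3:1, w/w) mimics mammalian and DOPE/DOPG (3:1, w/w) bacterial membranes. Compound in DMF added at lipid-to-compound ratio 16 (6.25 µM compound), final DMF limited to 0.5%. Fluorescence monitored at ex 490/em 520 nm for 1 hour; replicated.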

Staphylococcus aureus [3] = test: Antibacterial activity against methicillin-resistant Staphylococcus aureus DM 9808R after 24 hrs by two fold dilution assay; type: functional
Outline: (§3)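 CLSI broth macrodilution in cation-adjusted Mueller-Hinton broth. Compounds were dissolved in DMF and diluted in PBS to a 1000 µg/mL stock, then serially 2-fold diluted in CA-MHB. The inoculum came from colonies on 18-20 h TSA plates (direct colony suspension), adjusted to ~5×10^5 CFU/mL. Incubation was 24 h at 35 °C. MIC is the lowest concentration with no visible growth versus control. Biological replicates.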

Lipid bilayer [4] = test: Induction of membrane damage in DOPE/DOPG large unilamellar vesicles assessed as calcein leakage at compound to lipid ratio of 1:16 after 1 hr by fluorescence assay relative to control; outline: as §2
Staphylococcus aureus [5] = test: Disruption of membrane in Staphylococcus aureus isolate DM4001R assessed as […] in ATP leakage at 200 ug/ml after 1 hr by ATP bioluminescent assay relative to control; type: functional; design: scale not given: the % may be the effect or the level left
Outline: (§4)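 S. aureus DM4001 grown to exponential phase, washed three times in 20 mM PBS (pH 7), resuspended to OD600 0.2. Compound added, suspensions held 1 hour at 37 °C, then centrifuged. Supernatant mixed with luciferase/luciferin enzyme mix; extracellular ATP quantified by luminescence. Replicated.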

Staphylococcus aureus [6] = test: Antibacterial activity against Staphylococcus aureus DM 4001R after 24 hrs by two fold dilution assay; type: functional; outline: as §3
Staphylococcus aureus [7] = test: Antibacterial activity against methicillin-resistant Staphylococcus aureus DM 21455 after 24 hrs by two fold dilution assay; type: functional; details: DM 21455, 24 h; outline: as §3
Bacillus cereus = test: Antibacterial activity against Bacillus cereus ATCC 11778 after 24 hrs by two fold dilution assay; type: functional; details: ATCC 11778, 24 h
Outline: (§5)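 Broth macro-dilution per CLSI in cation-adjusted Mueller-Hinton broth; compounds dissolved in DMF, diluted in PBS to 1000 µg/mL stock, then serial 2-fold dilutions in CA-MHB in tubes. Inoculum from 18-20 h TSA colonies (direct colony suspension), adjusted to about 5× 10^5 CFU/mL. MIC read after 24 h at 35 °C as lowest concentration with no visible growth; biological replicates.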

Staphylococcus aureus [8] = test: Antibacterial activity against methicillin-resistant Staphylococcus aureus DB6506 after 24 hrs by two fold dilution assay; type: functional; details: DB6506, 24 h; outline: as §3
Staphylococcus aureus [9] = test: Antibacterial activity against methicillin-resistant Staphylococcus aureus ATCC 43300 after 24 hrs by two fold dilution assay; type: functional; details: ATCC 43300, 24 h; outline: as §3
Staphylococcus aureus [10] = test: Disruption of membrane in Staphylococcus aureus isolate DM4001R assessed as increase in ATP leakage at 4 times MIC after 1 hr by ATP bioluminescent assay relative to control; type: functional; outline: as §4
Staphylococcus aureus [11] = test: Antibacterial activity against methicillin-sensitive Staphylococcus aureus ATCC 6538 after 24 hrs by two fold dilution assay; type: functional; details: ATCC 6538, 24 h; outline: as §3
Enterococcus faecium [12] = test: Antibacterial activity against vancomycin A-resistant Enterococcus faecium VRE 1008 after 24 hrs by two fold dilution assay; type: functional; details: VRE 1008, 24 h; outline: as §3
Enterococcus faecalis = test: Antibacterial activity against Enterococcus faecalis ATCC 29212 after 24 hrs by two fold dilution assay; type: functional; details: ATCC 29212, 24 h; outline: as §5
Staphylococcus aureus [13] = test: Antibacterial activity against methicillin-resistant Staphylococcus aureus ATCC 700699 after 24 hrs by two fold dilution assay; type: functional; details: Mu50, 24 h; outline: as §3
Staphylococcus aureus [14] = test: Antibacterial activity against methicillin-sensitive Staphylococcus aureus DM4400R after 24 hrs by two fold dilution assay; type: functional; outline: as §3
Staphylococcus aureus [15] = test: Antibacterial activity against methicillin-sensitive Staphylococcus aureus ATCC 29737 after 24 hrs by two fold dilution assay; type: functional; details: ATCC 29737, 24 h; outline: as §3
Staphylococcus aureus [16] = test: Bactericidal activity against methicillin-resistant Staphylococcus aureus DM21455 assessed as log reduction in bacterial load at 2 times MIC after 2 hrs by time kill assay; type: functional
Outline: (§6)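 MRSA DM21455 was taken from colonies on 18-22 h TSA plates and diluted to 10^5~10^6 CFU/mL in PBS. Cells were exposed to 0.5×, 1×, 2× and 4× MIC at 35 °C, with a PBS control. Samples were taken at 10 min, 30 min, 1, 2, 4 and 8 h, 10-fold diluted in PBS and plated on MHA. Colonies were counted after 24-48 h at 35 °C. Replicated.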

Staphylococcus aureus [17] = test: Antibacterial activity against methicillin-sensitive Staphylococcus aureus DM4299 after 24 hrs by two fold dilution assay; type: functional; details: DM4299, 24 h; outline: as §3
Staphylococcus aureus [18] = test: Antibacterial activity against Staphylococcus aureus ATCC 700699 infected in C57BL6 mouse cornea assessed as decrease in number of viable bacteria at 0.5% administered topically at 2 hrs interval for 4 times starting on day 1 post infection measured post last dose relative to control; type: functional, Mu50
Enterococcus faecium [19] = test: Antibacterial activity against vancomycin A-resistant Enterococcus faecium VRE 1007 after 24 hrs by two fold dilution assay; type: functional; details: VRE 1007, 24 h; outline: as §3
[20] = Solubility of the compound in water; type: physicochemical; details: buffer
Staphylococcus aureus [21] = test: Disruption of cytoplasmic membrane in Staphylococcus aureus isolate DM4001R at 2 times MIC after 3000 secs by SYTOX green dye based fluorescence assay; type: functional; outline: as §1
Staphylococcus aureus [22] = test: Antibacterial activity against methicillin-resistant Staphylococcus aureus DB68004 after 24 hrs by two fold dilution assay; type: functional; details: DB68004, 24 h; outline: as §3
Staphylococcus aureus [23] = test: Antibacterial activity against methicillin-sensitive Staphylococcus aureus DM4583R after 24 hrs by two fold dilution assay; type: functional; outline: as §3
[24] = Cytotoxicity against human corneal fibroblasts assessed as reduction in cell viability up to 250 uM after 4 hrs by CytoTox-ONE reagent-based LDH assay relative to control; details: corneal fibroblast
Outline: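 Human corneal fibroblasts exposed to compound; cytotoxicity taken from LDH leakage, with cells treated with 1% triton X-100 as positive control. Measurements replicated.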

Staphylococcus aureus [25] = test: Antibacterial activity against Staphylococcus aureus ATCC 29213 infected in C57BL6 mouse cornea assessed as decrease in number of viable bacteria at 0.5% administered topically at 2 hrs interval for 4 times starting on day 1 post infection measured post last dose relative to control; type: functional
Staphylococcus aureus [26] = test: Antibacterial activity against methicillin-resistant Staphylococcus aureus DB57964 after 24 hrs by two fold dilution assay; type: functional; details: DB57964, 24 h; outline: as §3
Staphylococcus aureus [27] = test: Antibacterial activity against methicillin-sensitive Staphylococcus aureus ATCC 29213 after 24 hrs by two fold dilution assay; type: functional; details: ATCC 29213, 24 h; outline: as §3
Enterococcus hirae = test: Antibacterial activity against Enterococcus hirae ATCC 9790 after 24 hrs by two fold dilution assay; type: functional; details: ATCC 9790, 24 h; outline: as §5
Staphylococcus aureus [28] = test: Bactericidal activity against methicillin-resistant Staphylococcus aureus DM21455 assessed as log reduction in bacterial load at 4 times MIC after 10 mins by time kill assay; type: functional; outline: as §6
Staphylococcus aureus [29] = test: Antibacterial activity against methicillin-resistant Staphylococcus aureus ATCC BAA-38 after 24 hrs by two fold dilution assay; type: functional; details: ATCC BAA-38, 24 h; outline: as §3
Staphylococcus aureus [30] = test: Antibacterial activity against Staphylococcus aureus ATCC 29213 at 0.5 times MIC after 17 serial passages; type: functional
Outline: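 Serial-passage resistance selection in S. aureus ATCC29213. MIC was determined by CA-MHB broth macrodilution (2-fold dilutions, ~5×10^5 CFU/mL, 35 °C). Cells grown at 0.5× MIC were recovered and used to prepare the inoculum for the next MIC assay, with MIC change read after each 24 h/35 °C round. This was repeated for 17 passages, or 30 passages for one compound. Replicated.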

Enterococcus faecium [31] = test: Antibacterial activity against vancomycin A-resistant Enterococcus faecium VRE 1006 after 24 hrs by two fold dilution assay; type: functional; details: VRE 1006, 24 h; outline: as §3

## O=c1c2c(O)cc(O)cc2oc2cc(O)cc(O)c12
Staphylococcus aureus [1]
  Activity: inactive
Lipid bilayer [2]
  Activity: < 20%
Staphylococcus aureus [3]
  MIC: > 50 µg/mL
Lipid bilayer [4]
  Activity: 11.7%
Staphylococcus aureus [5]
  Activity: 6.9%
Staphylococcus aureus [6]
  MIC: > 50 µg/mL
Staphylococcus aureus [7]
  MIC: > 50 µg/mL
Bacillus cereus
  MIC: > 50 µg/mL

## COC(=O)[C@H](CCCNC(=N)N)NC(=O)COc1cc(OCC=C(C)C)cc2oc3cc(OCC=C(C)C)cc(OCC(=O)N[C@@H](CCCNC(=N)N)C(=O)OC)c3c(=O)c12
Staphylococcus aureus [8]
  MIC: 1.56 µg/mL (≈ 1.83 µM)
Staphylococcus aureus [9]
  MIC: 1.56 µg/mL (≈ 1.83 µM)
Staphylococcus aureus [10]
  Activity: 59.6%
Staphylococcus aureus [11]
  MIC: 0.78 µg/mL (≈ 0.914 µM)
Enterococcus faecium [12]
  MIC: 6.25 µg/mL (≈ 7.33 µM)
Enterococcus faecalis
  MIC: 3.13 µg/mL (≈ 3.67 µM)
Staphylococcus aureus [13]
  MIC: 3.13 µg/mL (≈ 3.67 µM)
Staphylococcus aureus [14]
  MIC: 0.78 µg/mL (≈ 0.914 µM)
Staphylococcus aureus [15]
  MIC: 0.78 µg/mL (≈ 0.914 µM)
Lipid bilayer [2]
  Activity: < 20%
Staphylococcus aureus [16]
  log(activity): 3
Staphylococcus aureus [17]
  MIC: 3.13 µg/mL (≈ 3.67 µM)
Staphylococcus aureus [18]
  Activity: 92.8%
Enterococcus faecium [19]
  MIC: 6.25 µg/mL (≈ 7.33 µM)
[20]
  solubility: Soluble
Staphylococcus aureus [3]
  MIC: 0.78 µg/mL (≈ 0.914 µM)
Lipid bilayer [4]
  Activity: 58.7%
Staphylococcus aureus [21]
  Activity: Active
Staphylococcus aureus [22]
  MIC: 3.13 µg/mL (≈ 3.67 µM)
Staphylococcus aureus [23]
  MIC: 1.56 µg/mL (≈ 1.83 µM)
[24]
  Activity: Non-Toxic
Staphylococcus aureus [25]
  Activity: 98.5%
Staphylococcus aureus [26]
  MIC: 1.56 µg/mL (≈ 1.83 µM)
Staphylococcus aureus [27]
  MIC: 3.13 µg/mL (≈ 3.67 µM)
Staphylococcus aureus [6]
  MIC: 0.78 µg/mL (≈ 0.914 µM)
Staphylococcus aureus [7]
  MIC: 1.56 µg/mL (≈ 1.83 µM)
Enterococcus hirae
  MIC: 6.25 µg/mL (≈ 7.33 µM)
Staphylococcus aureus [28]
  log(activity): 3
Staphylococcus aureus [29]
  MIC: 3.13 µg/mL (≈ 3.67 µM)
Staphylococcus aureus [30]
  Activity: Active
Bacillus cereus
  MIC: 3.13 µg/mL (≈ 3.67 µM)
Enterococcus faecium [31]
  MIC: 6.25 µg/mL (≈ 7.33 µM)
